Measured values from ChEMBL document CHEMBL1152657, “1-(2-((Z)-6-(2-(Trifluoromethyl)phenyl)hexa-3-en-1,5-diynyl)phenyl)piperidin-2-one as a new potent apoptosis agent” (2009).
The source made the active and inactive calls. The rule behind the calls is not given here.

Experiments:
[1] = test system: HCC 2998; test: Growth inhibition of human HCC2998 cells; assay type: functional
Outline: (§1)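 Tested in the NCI in vitro antitumor screening protocol on human tumor lines. The value is the concentration giving 50% reduction in cell growth.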

[2] = test system: MDA-MB-435; test: Growth inhibition of human MDA-MB-435 cells; assay type: functional; outline: as §1
[3] = test system: K562; test: Cell cycle arrest in human K562 cells assessed as accumulation at SubG1 phase at 50 uM after 24 hrs by flow cytometry; assay type: functional
Outline: (§2)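 K-562 cells (RPMI 1640, 10% fetal calf serum, 37 °C, 5% CO2) were exposed for 24 h, then fixed in ice-cold 70% ethanol for 30 min. They were treated with RNase A (1 mg/ml, 37 °C, 30 min) and stained with propidium iodide and Triton X-100 solution for 30 min in the dark. DNA content was read on 10,000 events by flow cytometry, and the sub-G1 region was gated as apoptotic.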

[4] = test system: K562; test: Cell cycle arrest in human K562 cells assessed as accumulation at S phase at 50 uM after 24 hrs by flow cytometry; assay type: functional; outline: as §2
[5] = test system: K562; test: Induction of apoptosis in human K562 cells assessed as down-regulation of Bcl2 protein level after 24 hrs by Western blot; assay type: functional, cell-based
Outline: (§3)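 Cells were dosed at several concentrations for 24 h and lysed in Tris-HCl pH 7.5 NP-40 buffer with phosphatase inhibitors. Equal protein was run on SDS-PAGE and transferred to PVDF. Membranes were blocked with 5% nonfat milk in TBST for 1 h, then immunoblotted.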

[6] = test system: K562; test: Cell cycle arrest in human K562 cells assessed as apoptotic cells at 50 uM after 24 hrs by flow cytometry; assay type: functional; outline: as §2
[7] = test system: HOP-62; test: Growth inhibition of human HOP62 cells; assay type: functional; outline: as §1
[8] = test system: K562; test: Induction of apoptosis in human K562 cells assessed as cytochrome-C release after 24 hrs by Western blot; assay type: functional, cell-based; outline: as §3
[9] = test system: UACC-62; test: Growth inhibition of human UACC62 cells; assay type: functional; outline: as §1
[10] = test system: K562; test: Induction of apoptosis in human K562 cells assessed as increase in caspase-9 activity at 25 uM by colorimetric assay; assay type: functional, cell-based
Outline: (§4)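 Treated K-562 cells (1×10^6 cells/ml) were PBS-washed and lysed on ice for 10 min, and the cytosolic supernatant was cleared at 18,000 g. Protein was measured by BCA. Lysate protein was incubated with caspase-specific colorigenic substrate in 2X reaction buffer with 10 mM DTT at 37 °C for 1 h, and absorbance was read at 405 nm.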

[11] = test system: MDA-MB-231; test: Growth inhibition of human MDA-MB-231 cells; assay type: functional; outline: as §1
[12] = test system: OVCAR-3; test: Growth inhibition of human OVCAR-3 cells; assay type: functional; outline: as §1
[13] = test system: K562; test: Cell cycle arrest in human K562 cells assessed as accumulation at G0/G1 phase at 10 uM after 24 hrs by flow cytometry; assay type: functional; outline: as §2
[14] = test system: K562; test: Cell cycle arrest in human K562 cells assessed as accumulation at SubG1 phase at 10 uM after 24 hrs by flow cytometry; assay type: functional; outline: as §2
[15] = test system: SNB-75; test: Growth inhibition of human SNB75 cells; assay type: functional; outline: as §1
[16] = test system: K562; test: Induction of apoptosis in human K562 cells assessed as upregulation of Bax protein level after 24 hrs by Western blot; assay type: functional, cell-based; outline: as §3
[17] = test system: HeLa; test: Induction of microtubule depolymerization in human HeLa cells at 50 uM after 2 hrs by immunocytochemistry; assay type: functional, cell-based
Outline: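 HeLa cells were grown 24 h on coverslips, then treated at 37 °C. They were fixed in 4% paraformaldehyde for 5 min and permeabilized with 0.5% Triton X-100. After blocking with 5% goat serum/1% BSA, cells were stained with anti-ninein and anti-tubulin (45 min, 37 °C), then Alexa-conjugated secondaries and DAPI. Imaging was by confocal microscopy with a 100x objective.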

[18] = test system: K562; test: Induction of apoptosis in human K562 cells assessed as increase in caspase-3 activity by colorimetric assay; assay type: functional, cell-based; outline: as §4
[19] = test system: K562; test: Cell cycle arrest in human K562 cells assessed as accumulation at S phase at 10 uM after 24 hrs by flow cytometry; assay type: functional; outline: as §2
[20] = test system: K562; test: Induction of apoptosis in human K562 cells assessed as increase in caspase-9 activity at 50 uM by colorimetric assay; assay type: functional, cell-based; outline: as §4
[21] = test system: DU-145; test: Growth inhibition of human DU145 cells; assay type: functional; outline: as §1
[22] = test system: K562; test: Cell cycle arrest in human K562 cells assessed as accumulation at G2/M phase at 50 uM after 24 hrs by flow cytometry; assay type: functional; outline: as §2
[23] = test system: K562; test: Growth inhibition of human K562 cells; assay type: functional; outline: as §1
[24] = test system: CCRF-CEM; test: Growth inhibition of human CCRF-CEM cells; assay type: functional; outline: as §1
[25] = test system: K562; test: Cell cycle arrest in human K562 cells assessed as accumulation at G0/G1 phase at 50 uM after 24 hrs by flow cytometry; assay type: functional; outline: as §2
[26] = test system: K562; test: Cell cycle arrest in human K562 cells assessed as accumulation at G2/M phase at 10 uM after 24 hrs by flow cytometry; assay type: functional; outline: as §2
[27] = test system: HCT-15; test: Growth inhibition of human HCT15 cells; assay type: functional; outline: as §1
[28] = test system: K562; test: Induction of apoptosis in human K562 cells assessed as downregulation of XIAP protein level after 24 hrs by Western blot; assay type: functional, cell-based; outline: as §3
[29] = test system: M14; test: Growth inhibition of human M14 cells; assay type: functional; outline: as §1
[30] = test system: K562; test: Induction of apoptosis in human K562 cells assessed as PARP cleavage after 24 hrs by Western blot; assay type: functional, cell-based; outline: as §3
[31] = test system: ACHN; test: Growth inhibition of human ACHN cells; assay type: functional; outline: as §1
[32] = test system: K562; test: Cell cycle arrest in human K562 cells assessed as accumulation at G1 phase at 50 uM after 24 hrs by flow cytometry; assay type: functional; outline: as §2

Compound	GI50 [1]	GI50 [2]	GI50 [11]	GI50 [12]	GI50 [21]	GI50 [23]	GI50 [24]	GI50 [27]	Activity [3]	Activity [4]	GI50 [7]	GI50 [9]	Activity [13]	Activity [14]	GI50 [15]	Activity [19]	Activity [22]	Activity [25]	Activity [26]	GI50 [29]	also measured
CCC(=O)Nc1ccccc1C#C/C=C\C#Cc1ccccc1SC	4190 nM	750 nM	2170 nM	1790 nM	1.93 µM	2.29 µM	790 nM	3350 nM	16.2%	12.7%	2.52 µM	1690 nM	22.7%	9.8%	630 nM	42.1%	68.5%	18.7%	35.2%	1790 nM	GI50 [31]: 4.08 µM
CCC(=O)Nc1ccccc1C#C/C=C\C#Cc1ccccc1C(F)(F)F	5080 nM	1920 nM	7920 nM	8870 nM	40.5 µM	6.36 µM	2750 nM	4270 nM	26.11%	16.1%	10 µM	4040 nM	14.6%	15.3%	4760 nM	51.9%	82.7%	1.2%	33.5%	12000 nM	GI50 [31]: 30.1 µM
Nc1ccccc1C#C/C=C\C#Cc1ccccc1C(F)(F)F	–	–	–	–	–	–	–	–	–	19.3%	–	–	–	–	–	–	73.9%	–	–	–	Activity [6]: 19.4%; Activity [10]: Active; Activity [17]: Active; Activity [18]: Dose-dependent effect; Activity [20]: Active; Activity [32]: 6.7%

Continued by falling GI50 [1], values first:

GI50 [1]	GI50 [2]	GI50 [11]	GI50 [12]	GI50 [21]	GI50 [23]	GI50 [24]	GI50 [27]	Compound	Activity [3]	Activity [4]	GI50 [7]	GI50 [9]	Activity [13]	Activity [14]	GI50 [15]	Activity [19]	Activity [22]	Activity [25]	Activity [26]	GI50 [29]	also measured
1320 nM	900 nM	1190 nM	1030 nM	10.1 µM	0.44 µM	210 nM	1530 nM	CSc1ccccc1C#C/C=C\C#Cc1ccccc1N1CCCC1=O	17.79%	22.9%	5.02 µM	1440 nM	49.3%	15.39%	2340 nM	0%	69.4%	7.7%	51.7%	3000 nM	GI50 [31]: 10.5 µM
950 nM	600 nM	1160 nM	870 nM	1.68 µM	8.56 µM	1560 nM	1530 nM	O=C1CCCCN1c1ccccc1C#C/C=C\C#Cc1ccccc1C(F)(F)F	31.57%	0%	0.89 µM	1440 nM	8.9%	23.9%	1610 nM	12.9%	59.7%	40.3%	78.3%	900 nM	Activity [5]: Dose-dependent effect; Activity [6]: 51%; Activity [8]: Dose-dependent effect; Activity [10]: Active; Activity [16]: Dose-dependent effect; Activity [17]: Active; Activity [18]: Dose-dependent effect; Activity [20]: Active; Activity [28]: Dose-dependent effect; Activity [30]: Active; GI50 [31]: 2.67 µM; Activity [32]: 27.7%
